IC50, MIC and MI50 data for three molecules are collected here from ChEMBL document CHEMBL1154249, “Semisynthesis and biological evaluation of abietane-type diterpenes. Revision of the structure of rosmaquinone” (J Nat Prod, 2009).

SMILES strings stand for the structures. Bounds are passed on as bounds.

Assay [1] has as its system Vero. The experiment in a line: Cytotoxicity against african green monkey Vero cells at exponential phase of growth after 48 hrs by MTT assay. The class given is cell-based, Chlorocebus sabaeus. In a few lines:
(§1)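 Monolayers grown in DMEM with 5% fetal calf serum and penicillin-streptomycin at 37 °C, 5% CO2. 2×10^4 cells/well in lag or log phase were exposed for 48 h to a concentration series of compounds predissolved in DMSO. MTT formazan was dissolved in DMSO and read at 550 nm. IC50 taken from the curve; three independent experiments.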
Background: Tetrazolium dyes change colour on reduction, which living cells bring about.

The subject of assay [2] is Mycolicibacterium smegmatis. Nature of the assay: Antibacterial activity against Mycobacterium smegmatis ATCC 19420 after 48 hrs by broth dilution assay. The class given is functional. As to conditions: ATCC 19420, 48 h; call rule not given here. In a few lines: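 Brain heart infusion broth with 0.06% Tween 80, 37 °C on a rotary shaker, inoculum about (1-5) × 10^5 cfu/mL, DMSO ≤1% v/v with matched controls, in triplicate. OD550 monitored.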
A general note: In broth dilution the organism is exposed to a series of concentrations in liquid medium.

In assay [3] the test system is HEp-2. Nature of the assay: Cytotoxicity against human Hep2 cells at lag phase of growth after 48 hrs by MTT assay. The class given is functional, cell-based. In a few lines: as §1
The test system of another assay is Enterococcus faecalis. The experiment in a line: Antibacterial activity against Enterococcus faecalis ATCC 29212 after 24 hrs by broth dilution assay. The assay is classed as functional. The conditions noted are these: ATCC 29212, 24 h. In a few lines: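 Microdilution in brain heart infusion broth, shaken at 37 °C, about (1-5) × 10^5 cfu/mL start, DMSO ≤1% v/v with matched controls, in triplicate. OD550 read. Clear wells at 24 h were subcultured in duplicate onto brain heart infusion agar and counted after overnight incubation. MIC is the lowest concentration giving growth inhibition.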

For assay [4], the system named is HeLa. Nature of the assay: Cytotoxicity against human HeLa cells at exponential phase of growth after 48 hrs by MTT assay. The assay is classed as functional, cell-based. In a few lines:
as §1

Assay [5] has as its system HeLa. Nature of the assay: Cytotoxicity against human HeLa cells at lag phase of growth after 48 hrs by MTT assay. The class given is functional, cell-based. In a few lines:
as §1

Assay [6] has as its system HEp-2. Nature of the assay: Cytotoxicity against human Hep2 cells at exponential phase of growth after 48 hrs by MTT assay. The assay is classed as functional, cell-based. In a few lines: as §1
Another assay relates to Pseudomonas aeruginosa. Nature of the assay: Antibacterial activity against Pseudomonas aeruginosa AK958 after 24 hrs by broth dilution assay. The class given is functional. The conditions noted are these: AK958, 24 h. In short, it runs like this:
(§2)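 Microdilution in nutrient broth at 37 °C, about (1-5) × 10^5 cfu/mL inoculum, compounds in DMSO (≤1% v/v, matched DMSO controls), in triplicate. Growth followed by OD550. Wells without visible growth after 24 h on a rotary shaker were subcultured in duplicate onto nutrient agar and colonies counted after overnight incubation. MIC is the lowest concentration inhibiting growth at 24 h.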

Assay [7] has as its system Staphylococcus epidermidis. The experiment in a line: Antibacterial activity against Staphylococcus epidermidis ATCC 14990 after 24 hrs by broth dilution assay. The assay is classed as functional. In a few lines:
as §2

Another assay has as its system Bacillus subtilis. Nature of the assay: Antibacterial activity against Bacillus subtilis ATCC 6051 after 24 hrs by broth dilution assay. The assay is classed as functional.
In a further assay the test system is Candida albicans. Nature of the assay: Antibacterial activity against Candida albicans CECT 1039 after 24 hrs by broth dilution assay.
The test system of another assay is Salmonella. The experiment in a line: Antibacterial activity against Salmonella CECT 4569 after 24 hrs by broth dilution assay. The class given is functional. As to conditions: CECT 4569, 24 h. In short, it runs like this:
as §2

In assay [8] the test system is MCF7. The experiment in a line: Cytotoxicity against human […] cells at exponential phase of growth after 48 hrs by MTT assay. The class given is functional, cell-based. In a few lines:
as §1

The test system of assay [9] is A549. The experiment in a line: Cytotoxicity against human A549 cells at exponential phase of growth after 48 hrs by MTT assay. The assay is classed as functional, cell-based. In short, it runs like this:
as §1

Assay [10] relates to A549. The experiment in a line: Cytotoxicity against human A549 cells at lag phase of growth after 48 hrs by MTT assay. The class given is functional, cell-based. In a few lines:
as §1

Another assay relates to Bacillus cereus. The experiment in a line: Antibacterial activity against Bacillus cereus ATCC 21772 after 24 hrs by broth dilution assay. The assay is classed as functional.
In a further assay the test system is Proteus mirabilis. Nature of the assay: Antibacterial activity against Proteus mirabilis CECT 170 after 24 hrs by broth dilution assay. The class given is functional. The conditions noted are these: CECT 170, 24 h. In short, it runs like this: as §2
The test system of another assay is Staphylococcus aureus. Nature of the assay: Antibacterial activity against Staphylococcus aureus ATCC 6538 after 24 hrs by broth dilution assay. The class given is functional.
In assay [11] the test system is MCF7. The experiment in a line: Cytotoxicity against human MCF7 cells at lag phase of growth after 48 hrs by MTT assay. The class given is functional, cell-based. In a few lines: as §1
A further assay concerns Escherichia coli. The experiment in a line: Antibacterial activity against Escherichia coli ATCC 9637 after 24 hrs by broth dilution assay. The class given is functional. As to conditions: ATCC 9637, 24 h. In a few lines:
as §2

Assay [12] has as its system Vero. The experiment in a line: Cytotoxicity against african green monkey Vero cells at lag phase of growth after 48 hrs by MTT assay. The class given is cell-based, Chlorocebus sabaeus. In short, it runs like this: as §1
Setting [13] is: Chlorocebus sabaeus, Vero, 48 h, read-out: IC50.
[14] abbreviates: Homo sapiens, HEp-2, 48 h, read-out: IC50.
Where [15] appears, read: Homo sapiens, HeLa, 48 h, read-out: IC50.
Setting [16] is: Homo sapiens, MCF7, 48 h, read-out: IC50.
Where [17] appears, read: Homo sapiens, A549, 48 h, read-out: IC50.

Regarding `C[C@H]1COc2c1cc1c(c2O)[C@@]23CCCC(C)(C)[C@@H]2C[C@@H]1OC3=O`, the IC50 in the assay on Vero [1] (setting [13]) is over 60 µM; in the assay on HEp-2 [3] (setting [14]) it was over 60 µM; in the assay on HeLa [4] (setting [15]), 37.8 µM; with HeLa [5] (setting [15]) it was 56.1 µM; in the assay with HEp-2 [6] (setting [14]), over 60 µM; in the assay on MCF7 [8] (setting [16]), over 60 µM. Further, the IC50 with A549 [9] (setting [17]) was 51.5 µM; with A549 [10] (setting [17]), over 60 µM; in the assay on MCF7 [11] (setting [16]), over 60 µM; in the assay on Vero [12] (setting [13]), over 60 µM. Also, the MIC (in assay [2]; with Enterococcus faecalis; in the assay on Pseudomonas aeruginosa; in assay [7]; against Bacillus subtilis; against Candida albicans) was over 40 µg/mL in each case. For the same molecule, the MIC in the assay with Salmonella, in the assay with Proteus mirabilis, in the assay with Staphylococcus aureus and in the assay with Escherichia coli was over 40 µg/mL each time. The same molecule showed an MI50 in the assay with Bacillus cereus of over 40 µg/mL.

Regarding `C[C@H]1COC2=C1C(=O)C1=C(C2=O)[C@@]23CCCC(C)(C)[C@@H]2C[C@@H]1OC3=O`, the IC50 in the assay on Vero [1] (setting [13]) is over 58.4 µM; with HEp-2 [3] (setting [14]), over 58.4 µM; in the assay with HeLa [4] (setting [15]) it was 17.5 µM; in the assay on HeLa [5] (setting [15]), 50.3 µM; in the assay on HEp-2 [6] (setting [14]), 39.8 µM; with MCF7 [8] (setting [16]) it was 18.4 µM. Further, the IC50 in the assay on A549 [9] (setting [17]) is 40.4 µM; in the assay on A549 [10] (setting [17]), over 58.4 µM; in the assay on MCF7 [11] (setting [16]), 33 µM; in the assay on Vero [12] (setting [13]), over 58.4 µM. For the same molecule, the MIC (in assay [2]; in the assay with Enterococcus faecalis; in the assay on Pseudomonas aeruginosa; in assay [7]; against Bacillus subtilis; with Candida albicans) was over 40 µg/mL each time. Further, the MIC with Salmonella, in the assay with Proteus mirabilis, with Staphylococcus aureus and against Escherichia coli was over 40 µg/mL each time. Besides, the MI50 in the assay on Bacillus cereus is over 40 µg/mL.

As for `COc1c(C(C)C)cc2c(c1OC)[C@@]13CCCC(C)(C)[C@@H]1[C@H](OC3=O)[C@@H]2OCc1ccccc1`, the IC50 result in the assay with Vero [1] (vero), with HEp-2 [3] (hep-2), with HeLa [4] (hela), with HeLa [5] (hela), with HEp-2 [6] (hep-2) and in the assay with MCF7 [8] (mcf7) was “Not Active” each time. For the same molecule, the IC50 result in the assay on A549 [9] (a549), in the assay on A549 [10] (a549), in the assay on MCF7 [11] (mcf7) and with Vero [12] (vero) was “Not Active” in each case. Further, the minimum inhibitory concentration (MIC) (in [2]; in the assay on Enterococcus faecalis; in the assay on Pseudomonas aeruginosa; in [7]; with Bacillus subtilis; against Candida albicans) was over 40 µg/mL in each case. Further, the MIC against Salmonella, in the assay on Proteus mirabilis, in the assay on Staphylococcus aureus and against Escherichia coli was over 40 µg/mL throughout. This molecule also returned an MI50 in the assay on Bacillus cereus of over 40 µg/mL.

A word on the IC50: it is the point on the concentration scale where inhibition reaches its midpoint. A word on the MIC: it is the lowest concentration found to suppress growth.
